Laboratory results from ChEMBL document CHEMBL4513216, “Probing the Open Global Health Chemical Diversity Library for Multistage-Active Starting Points for Next-Generation Antimalarials” (ACS Infect Dis, 2020).

Assay: Toxicity liver stage against HepG2, at 10uM
Type: cell-based
Design: test concentration 10 uM, cell line HepG2-A16-CD81EGFP
Conditions: human, HepG2-A16-CD81EGFP cells; read-out: INHIBITION
Outline: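 Uninfected HepG2-A16-CD81EGFP cells, 3 × 10^3 per well, 1536-well, plated on prespotted compound at 10 μM final, parasite-free screening media added to match infected plates; puromycin 10 μM positive, DMSO 0.5% negative; run in parallel with 48 h PbLuc assay at 37 °C, 5% CO2; viability by CellTiter-Glo luminescence, normalized to controls.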

Row | SMILES | cytotoxicity at 10 µM [%]
1 | O=C(c1cccnc1Oc1ccccc1)N1CCCn2ncnc21 | -13.7
2 | CCN(CC)C[C@H]1CN2CC[C@H]1C[C@@H]2CNC(=O)c1ccco1 | -2.49
3 | O=C1CO[C@H]2CN(S(=O)(=O)c3ccccc3)C[C@H]2N1Cc1ccccc1 | -1.69
4 | COCc1cn(C[C@H]2CC3CCN2C[C@@H]3C(=O)Nc2ccccc2)nn1 (stereo not given in full) | -0.522
5 | CC(C)NC(=O)C[C@@H]1CCNC[C@@H]1Cc1cc(-c2ccccn2)on1 | -3.15
6 | CC1=C[C@@H](CNS(C)(=O)=O)[C@H](C(C)C)C[C@H]1CC(=O)NCCN(C)C | 0.559
7 | COc1ccc(NC(=O)Cn2ccc3c(=O)n(C)ccc32)cc1OC | -4.34
8 | CCCNC(=O)c1cn(C(C)(C)C)c2ncccc12 | -0.317
9 | COCCn1cnc2ccc(NC(=O)c3ccc(OC)cc3)cc2c1=O | -6.78
10 | CC(=O)N1CCC2(CC1)CN(C(C)=O)CC21CCNC1=O (stereo not given) | -2.69
11 | Cc1oncc1C(=O)N1CCC2(CC1)CN(S(C)(=O)=O)c1ccccc12 | 1.47
12 | Cc1cnc(NC2CCc3c(ccc(=O)n3C)C2)nc1 (stereo not given) | -149
13 | CC(=O)N1CCC2(CC1)CN(C(=O)c1cccc3[nH]ccc13)C2 | -121
14 | Cc1nnc([C@@H]2CC[C@@H]3[C@@H](CCN3CC3CCOCC3)O2)o1 | 7.64
15 | Cc1noc(C2CCC3(CCN(C(=O)c4ncccn4)CC3)O2)n1 (stereo not given) | 4.09
16 | CCS(=O)(=O)N1CCC2(CC(=O)N(c3cnn(C)c3)C2)C1 (stereo not given) | 6.92
17 | CN1CCN(Cn2nc(-c3cccs3)ccc2=O)CC1 | 2.63
18 | CN1CCN(C(=O)Cn2ccc3c(Cl)cccc32)CC1 | 2.08
19 | CC[C@H](C)[C@H](NC(=O)c1ccccc1-n1cnnn1)C(=O)OC | 5.16
20 | O=C(c1cnn2c1OCCC2)N1CCC2(CC1)OCCO2 | 7.91
21 | Cc1nc(N2CCN(C(=O)c3ccccc3)CC2)c2c(n1)c(C)nn2C | 15.7
22 | Nc1nc(SCc2ccc3c(c2)OCO3)ns1 | -0.681

Row | SMILES | cytotoxicity at 10 µM [%]
23 | CCN(CC)S(=O)(=O)c1cc2c3c(c1)c(C)cc(=O)n3CCC2 | 2.85
24 | Cc1cc(C)nc(N2CCC(c3c(C(N)=O)sc4ccccc34)C2)n1 (stereo not given) | 8.78
25 | O[C@H]1CN(Cc2ccnc(N3CCCC3)n2)CC[C@@]12CCCO2 | 3.62
26 | Cc1c[nH]nc1C1CCN(C(=O)C2CCC2)CC1 | 5.33
27 | Cc1nccc(C2CN(C(=O)c3cncnc3)C2)n1 | -2.46
28 | O=C(c1nsc(Cl)c1Cl)N1CCc2nc3sccc3c(=O)n2CC1 | -20.4
29 | CC(=O)N1CCC(Cc2nccnc2-c2c(C)n[nH]c2C)C1 (stereo not given) | 10.7
30 | Cc1ncc2c(n1)CCN(Cc1ncc(C(C)(C)C)o1)C2 | 14
31 | CC(CNC(=O)c1cccc(-n2cccn2)c1)Cn1ccnc1 (stereo not given) | 0.335
32 | NC1(c2nc(-c3ccccc3)cc(=O)[nH]2)CCCC1 | 1.47
33 | O=C(CCn1cccn1)NCCOc1ccc2c(c1)OCO2 | -5.01
34 | CN(Cc1cnn(C)c1)C(=O)C(c1ccccc1)N1CCSCC1 (stereo not given) | 5.21
35 | NC(=O)[C@@H]1Cc2ccccc2N1C(=O)C1CC(c2ccccc2)=NO1 (stereo not given in full) | 5.79
36 | COc1cccc(CCC(=O)Nc2cnc3c(c2)c(C)nn3C)c1OC | 1.67
37 | Cc1ccc(OCCN(C)S(=O)(=O)c2cnn(C)c2)cc1 | 0.821
38 | N#Cc1ccc(F)c(CN(CC(=O)N2CCCC2)CC2CCCO2)c1 (stereo not given) | -7.06
39 | CN(Cc1cccc(Cl)c1)Cc1nnsc1Cl | 6.78
40 | CCN1CCC(CNC(=O)Nc2cccnc2OC)CC1 | -0.523
41 | Cc1cc(C(=O)N2CCN(S(C)(=O)=O)[C@@H](C)C2)c(F)cc1F | -1.78
42 | COCCc1noc(CN2CCCC2c2noc(C3CC3)n2)n1 (stereo not given) | 1.33
43 | Cc1cc(CCCC(=O)NC2CCN(C)C2=O)c(C)s1 (stereo not given) | -0.67
44 | CC(C)SCc1cccc(NC2CCN(C)C2=O)c1 (stereo not given) | 1.26

Row | SMILES | cytotoxicity at 10 µM [%]
45 | Cc1ccc(S(=O)(=O)N(CC(N)=O)CC(C)C)cc1C | -14.5
46 | CS(=O)(=O)N1CCC(CSc2ccccc2)C1 (stereo not given) | 1.58
47 | COc1cc(OC)cc(C(=O)NCCCNc2ncccn2)c1 | -11.1
48 | CCn1nc(C(=O)N2CCCC2c2noc(C3CC3)n2)ccc1=O (stereo not given) | 5.65
49 | CCC(NC(=O)CCCNC(=O)OC)c1cc(F)ccc1F (stereo not given) | -2.34
50 | CS(=O)(=O)CC1(CNc2c(C#N)cnc3ccc(Cl)cc23)CC1 | 8.62
51 | CC(=O)N1CCSCC1c1ccc(C)o1 (stereo not given) | -0.872
52 | Cn1cc(C2CCCN2C(=O)Cn2ccc3ccc(Cl)cc32)cn1 (stereo not given) | 8.81
53 | CC(C)(C)OC(=O)N1CSC[C@@H]1C(=O)NCc1ccncc1 | 1.17
54 | CCn1c(CN2CCOC(Cn3cncn3)C2)nc2cc(F)ccc21 (stereo not given) | -4.84
55 | NS(=O)(=O)c1cnc(NCC2(c3cccc(F)c3)CCOCC2)s1 | -5.71
56 | CCC(C)C(=O)Nc1ccc(CCN2CCOCC2)cc1 (stereo not given) | -0.578
57 | Cc1ccc(-c2nc(CNc3ccc(C(N)=O)c(C)c3)cs2)o1 | 23.9
58 | CCCC(NC(=O)c1cc(C)n(C2CC2)c1C)c1nnn[nH]1 (stereo not given) | -10.1
59 | CN(Cc1nnc(C2CC2)n1C)C(=O)c1ccnc(OC2CCC2)c1 | -1.01
60 | O=C(Nc1ccnc(OC2CCOC2)c1)C1CCC1 (stereo not given) | 5.76
61 | CN(CCC#N)C(=O)CCOc1cccc(F)c1 | -2.46
62 | CCc1nccn1C1CCCN(C(=O)c2cn3c(C)cccc3n2)C1 (stereo not given) | -14.5
63 | COc1cccc(CN2CCOC(Cn3nc(C)cc3C)C2)c1 (stereo not given) | 7.83
64 | Cc1cccc(CN2CCc3onc(CN(C)C)c3C2)n1 | -4.62
65 | CN1CC2(CCN(C(=O)COc3ccc(Cl)cc3Cl)CC2)OC1=O | -3.25
66 | O=C(O)CCc1cc2n(n1)CCCN(C(=O)c1ccc(F)cc1F)C2 | -0.168

Row | SMILES | cytotoxicity at 10 µM [%]
67 | CCc1nc(C)c([C@H]2CN(C)C[C@@H]2C(=O)NCc2ccccc2OC)[nH]1 | 0.15
68 | CCn1ccnc1CN1CCCC(N(C)CCc2ccccc2)C1 (stereo not given) | 2.88
69 | OCc1cn(CC2CCN(C3CCSC3)CC2)nn1 (stereo not given) | 0.55
70 | Cc1ccc(C(=O)N2CCC(n3cc(CN)nn3)CC2)cc1F | -3.54
71 | O=C(c1cc(COc2ccc3c(c2)OCO3)[nH]n1)N1CCSCC1 | -7.05
72 | O=C1O[C@@H]2CN(Cc3cccnc3)C[C@@H]2N1CCCN1CCOCC1 | -2.27
73 | CCN1CC2(CCC1=O)CCN(C(=O)c1cn3cccnc3n1)CC2 | -9.7
74 | CC(C)(C)c1ccc(OCc2nc3c(c(=O)[nH]2)CCNC3)cc1 | 5.11
75 | CN1CCN([C@@H]2CCN(Cc3ccc4cc(F)ccc4n3)C[C@H]2O)CC1 | -4.1
76 | CCn1nc(C)c(CCNC(=O)C2CCCN(C(=O)COC)C2)c1C (stereo not given) | -0.367
77 | CC(=O)N[C@@H]1CN(Cc2cccs2)C[C@H]1c1ccc(C)o1 | 6.54
78 | COc1ccc(CCN)cc1-c1ccc(O)cc1 | -3.05
79 | CCCC(C)C(=O)N1CCC(c2cc(N3CCOCC3)nc(C)n2)CC1 (stereo not given) | -3.35
80 | COCCN1CCN(c2ncnc3nc(C)cc(C)c23)CC1 | 2.42
81 | CCS(=O)(=O)c1ncc(CN(C)Cc2ccccc2Cl)n1CCOC | 3.58
82 | NCCn1cc(C(=O)N2CCNC(=O)C2c2cccc(F)c2)nn1 (stereo not given) | 3.62
83 | Cc1ccc(Oc2ncccc2CNC2Cc3ccccc3C2)cn1 | -2.19
84 | CC(C)CN1CC2(CCN(C(=O)c3cn4cccnc4n3)CC2)CC1=O | -6.84
85 | CCS(=O)(=O)N1CCC2(CCCN(Cc3cc(OC)ccc3F)C2)C1 (stereo not given) | 14.4
86 | CCn1c(CN(C)C)nnc1C1CCN(c2ccnc(C)c2)CC1 | 14.9
87 | COc1ccccc1CN(C)C(=O)NCc1c(C)cc(C)[nH]c1=O | -4.98
88 | CN(C)C(=O)c1cccc(CN2CCN(CC(O)C(C)(C)C)CC2)c1 (stereo not given) | 1.74

Row | SMILES | cytotoxicity at 10 µM [%]
89 | Cn1cc(Cl)cc1C(=O)N1CCN(Cc2cccs2)CC1 | -8.1
90 | O=C(Cc1ccc2c(c1)CCO2)N1CCN(c2ccccn2)CC1 | -13.6
91 | CCc1ccsc1C(=O)N1CCN(CC(C)(C)O)CC1 | -13.1
92 | Cn1ccnc1CN1CCCN(C(=O)COC2CCCCC2)CC1 | -23.9
93 | CCOc1cc(/C=C/c2ncc(C(=O)O)s2)cc(Br)c1O | -4.49
94 | CC(C)c1nn(C)c(N(C)C)c1CNCC(O)c1cccc(F)c1 (stereo not given) | -1.82
95 | Cc1noc(C2CCN(C(=O)CCc3nccs3)CC2)n1 | -5.43
96 | COc1cc(CNCCc2cnn(C)c2)cc2c1OCCO2 | -4.82
97 | CCOC(=O)C1CCN(Cc2csc(C(C)(C)C)n2)CC1 | -4.46
98 | Cc1cnn(CC(C)NCc2csc(-c3ccsc3)n2)c1 (stereo not given) | -6.79
99 | CN1N=C(C(=O)NCc2ccc3c(c2)CCCN3C)CCC1=O | -0.602
100 | O=C(CN(C1=NCCCC1)c1ccccc1)c1ccccc1 | -0.239
101 | CC[C@@H]1N(Cc2cccnc2)CCC[C@]12CCC(=O)N2C | -0.213
102 | CN1CCN(CC2CC2)C(=O)C12CCN(C(=O)CC(F)(F)F)CC2 | 8.75
103 | O=C(c1ccccn1)N1CCc2ncc(Cn3cccn3)n2CC1 | 5.44
104 | c1cnc(N2CCOC3(CCCN(c4cnccn4)C3)C2)nc1 (stereo not given) | 10.1
105 | Cc1ccc(CN2CCC3(CC2)CN(C(=O)c2cnccn2)CCO3)o1 | -4
106 | CO[C@H]1CCN(c2nnc(C)s2)C[C@@H]1Cc1ccccc1 | 11.8
107 | CN(C)CCOCc1nnc2n1CCN(Cc1ccco1)C2 | 7.55
108 | CC1=N[C@@]2(CC[C@@H]3CN(Cc4ccccc4)C[C@@H]32)C(=O)N1CC1CC1 | -0.302
109 | O[C@H]1CCN(CC2CC2)[C@H]1Cc1ccncc1 | 0.165
110 | CN(C)[C@@H]1COC[C@@H]2CN(Cc3ccc4c(c3)OCO4)C[C@@H]21 | 2.02
